From ChEMBL document CHEMBL4480426, “Novel multi-target directed ligands based on annelated xanthine scaffold with aromatic substituents acting on adenosine receptor and monoamine oxidase B. Synthesis, in vitro and in silico studies” (Bioorg Med Chem, 2019)
pIC50, pKi: −log10 of the molar value.

Legend:
Adenosine receptor A1 = target: T1, Adenosine receptor A1 (Homo sapiens, UniProt P30542); experiment: Displacement of [3H]CCPA from recombinant human adenosine A1 receptor expressed in CHO cells; type: cell-based
T1 sequence (P30542 whole entry): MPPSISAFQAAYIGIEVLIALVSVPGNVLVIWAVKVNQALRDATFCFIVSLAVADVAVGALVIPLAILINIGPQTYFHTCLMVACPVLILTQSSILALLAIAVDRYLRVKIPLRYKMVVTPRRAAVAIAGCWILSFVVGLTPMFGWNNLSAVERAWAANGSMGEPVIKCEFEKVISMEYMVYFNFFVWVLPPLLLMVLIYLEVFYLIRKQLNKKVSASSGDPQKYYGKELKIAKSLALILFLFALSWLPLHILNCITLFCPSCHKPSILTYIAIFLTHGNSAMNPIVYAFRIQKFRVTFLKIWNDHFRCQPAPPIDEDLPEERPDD

[1] = target: T2, Adenosine receptor A1 (Homo sapiens) (UniProt P30542); experiment: Displacement of [3H]CCPA from recombinant human adenosine A1 receptor expressed in CHO cells at 1 uM relative to control; type: cell-based
T2 sequence (whole entry): T1 sequence (P30542 whole entry)
Procedure, shortened: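 Purchased membranes of CHO cells expressing human A1 ([3H]CCPA) or human A3 ([3H]PSB-11). A single high compound concentration is screened first; for potent compounds, full inhibition curves spanning 3 orders of magnitude. At least three independent experiments.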

[2] = target: T3, Amine oxidase [flavin-containing] B (Homo sapiens, UniProt P27338); experiment: Inhibition of recombinant human MAOB expressed in baculovirus infected BTI insect cells using p-tyramine as substrate preincubated for 30 mins followed by substrate addition and measured over 45 mins by horseradish peroxidase-Amplex Red-coupled fluorometric assay
T3 sequence (P27338 whole entry): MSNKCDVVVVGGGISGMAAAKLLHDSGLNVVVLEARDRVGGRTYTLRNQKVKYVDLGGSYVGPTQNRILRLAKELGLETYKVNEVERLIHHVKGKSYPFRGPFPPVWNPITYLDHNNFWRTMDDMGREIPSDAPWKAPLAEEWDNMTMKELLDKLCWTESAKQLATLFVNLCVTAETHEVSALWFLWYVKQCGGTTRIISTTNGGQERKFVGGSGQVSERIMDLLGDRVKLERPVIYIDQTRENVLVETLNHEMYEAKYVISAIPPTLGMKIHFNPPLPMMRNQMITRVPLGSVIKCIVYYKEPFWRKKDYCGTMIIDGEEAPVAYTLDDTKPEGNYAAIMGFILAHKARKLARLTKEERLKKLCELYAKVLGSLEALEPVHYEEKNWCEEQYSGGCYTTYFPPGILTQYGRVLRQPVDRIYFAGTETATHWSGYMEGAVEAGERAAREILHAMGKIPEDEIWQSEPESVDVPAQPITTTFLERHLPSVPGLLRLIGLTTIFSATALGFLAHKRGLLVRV
Procedure, shortened: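 Human recombinant MAO-A or MAO-B enzyme. Activity detected fluorometrically with the Amplex Red monoamine oxidase assay.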

pKi (Adenosine receptor A1): < 6.00
inhibition [1]: 21%
pIC50 [2]: 7.08
Structure (SMILES): Cn1c(=O)c2c(nc3n2CCCCN3Cc2ccc(Cl)c(Cl)c2)n(C)c1=O
